In the library only some 4.6% were active in any assay of this set; here they are far more common.
PolyA inh: blocks polyadenylation in yeast reporter cells. 300,000 tested, 0.02% active. AID 1875. S. cerevisiae SKY197-pL101 polyadenylation reporter, beta-gal luminescence; efflux-impaired pdr1/pdr3 knockout yeast; score 100 = 6 SD above DMSO. activity score, % at 12 µM;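 active = lowest replicate activity score at least 50, where 100 means six control SD above control mean; inconclusive = lowest score under 50 but half or more replicates reach 50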;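 note: yeast exposed to compound for 9 h at 30 °C; higher score means more reporter readthrough which indicates perturbed polyadenylation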
NALP1 yeast inh: NALP1 inhibition; S. cerevisiae NALP1/ASC/caspase-1 growth, X-gal OD620, 72 h; inhibition, % at 10 µM; 280,000 tested, 0.61% active; AID 2071; in the data active = inhibition mostly above about 24%, no sharp cut-off; inactive = mostly below about 32%
NALP3 yeast inh: blocks the NALP3 inflammasome reconstituted in yeast. inhibition, % at 10 µM. Yeast reconstituted NLRP3/ASC/caspase-1, beta-gal luminescence, 24 h. 330,000 tested, 0.39% active;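 active = inhibition of 50% or more; inactive = inhibition below 50%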
DSG3 Ab inh: blocks pemphigus antibody binding to human desmoglein-3; P32926; DSG3-coupled beads, scFv-anti-DSG3-GFP binding, flow cytometry; stronger effect = lower value; binding (percent of control), % at 10 µM; 310,000 tested, 0.48% active; AID 588358;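 active = binding more than 3 SD below its plate's average and above zero; inconclusive = below that plate limit but binding exactly zero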;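 note: hits lower antibody fragment binding to DSG3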
Arrestin-AP2 inh: human beta-arrestin and AP2 interaction inhibition; inhibition, % at 10 µM; AID 504490; 340,000 tested, 0.31% active; FITC-arrestin peptide / GST-AP2 beads, flow cytometry; AP2 beta2 appendage carries R879A mutation;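 active = inhibition above a set limit, near 3 SD of compounds lacking own fluorescence, cut at about 54% in these data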
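System: GST-tagged AP2 beta2-adaptin appendage (R879A) on 4 µm glutathione beads / Reagent: FITC-arrestin peptide, 50 nM / Detection: HyperCyt-sampled flow cytometry, FL1 channel, ex 488/em 535 nm / Timing: 12 min plus 1 h, RT / Buffer or medium: PBS plus Tween 20 (0.05%) and BSA (0.1%)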
ALR inh: blocks human ALR sulfhydryl oxidase activity | P55789 | purified ALR, DTT oxidation, H2O2 HRP-luminol luminescence | inhibition, % (no concentration beside the values) | 290,000 tested, 3.8% active;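 active = mean replicate inhibition above about 79%, with every replicate also reaching it, limit read from the data; inconclusive = only one of the two criteria met; inactive = mean below limit and not every replicate reaching it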
Hits are given with their value.

How did O=C(Nc1nc2c(s1)CCCC2)c1ccc(Br)s1 do in these assays?
PolyA inh: inactive; NALP1 yeast inh: inactive; NALP3 yeast inh: inactive; DSG3 Ab inh: inactive; Arrestin-AP2 inh: inactive; ALR inh: 98

What do the screens show for `COc1ccc(C2Nc3ccccc3NC3=C2C(=O)CC(C)(C)C3)cc1O` (configuration not stated)?
PolyA inh: inconclusive; NALP1 yeast inh: inactive; NALP3 yeast inh: inactive; DSG3 Ab inh: inactive; Arrestin-AP2 inh: inactive

What do the screens show for `CCOCCn1c(CN2CCN(c3ccc(F)cc3)CC2)nc2c1c(=O)n(C)c(=O)n2C`?
PolyA inh: inactive; NALP1 yeast inh: inactive; NALP3 yeast inh: inactive; DSG3 Ab inh: inactive; Arrestin-AP2 inh: inactive; ALR inh: 99

How did Cc1c[nH]c2cccc(OCC(CNC(C)(C)C)OC(=O)c3ccccc3)c12 (configuration not stated) do in these assays?
PolyA inh: inactive; NALP1 yeast inh: inactive; NALP3 yeast inh: inactive; DSG3 Ab inh: inactive; Arrestin-AP2 inh: inactive; ALR inh: 81

What do the screens show for `O=S(=O)(Nc1nccs1)c1ccc(F)cc1`?
PolyA inh: inactive; NALP1 yeast inh: 27.4; NALP3 yeast inh: inactive; DSG3 Ab inh: inactive; Arrestin-AP2 inh: inactive; ALR inh: inactive

What do the screens show for `Cc1ccc(-n2c([C@@H]3C[C@H]3c3ccccc3)n[nH]c2=S)cc1`?
PolyA inh: inactive; NALP1 yeast inh: inactive; NALP3 yeast inh: inactive; DSG3 Ab inh: inactive; Arrestin-AP2 inh: inactive; ALR inh: 85

How did O=C(CN1CCCCC1)Nc1cc(S(=O)(=O)N2CCOCC2)ccc1N1CCCC1 do in these assays?
NALP3 yeast inh: inactive; Arrestin-AP2 inh: inactive; ALR inh: inactive

What do the screens show for `O=C1c2ccccc2C(Nc2ccc3c(c2)OCO3)N1Cc1ccco1` (configuration not stated)?
PolyA inh: inactive; NALP1 yeast inh: inactive; NALP3 yeast inh: inactive; DSG3 Ab inh: inactive; Arrestin-AP2 inh: inactive; ALR inh: 99.0

Results for O=C(O)COc1ccccc1/C=C1\C(=O)Nc2ccc(Br)cc21 ?
PolyA inh: inactive; NALP1 yeast inh: inactive; NALP3 yeast inh: inactive; DSG3 Ab inh: inactive; Arrestin-AP2 inh: inactive; ALR inh: 97.6

How did COc1ccc(C2CC(C)(c3ccc(OC)cc3)Nc3ccccc3N2)cc1 (configuration not stated) do in these assays?
PolyA inh: inactive; NALP1 yeast inh: inactive; NALP3 yeast inh: inactive; DSG3 Ab inh: inactive; Arrestin-AP2 inh: inactive; ALR inh: inconclusive

How did COc1ccc(-c2cc(C(=O)N3CCCCCC3)c3ccccc3n2)cc1 do in these assays?
NALP3 yeast inh: inactive; DSG3 Ab inh: inactive; Arrestin-AP2 inh: inactive

Results for CCOC(=O)C1CCCN(C(=O)Cc2c(F)cccc2Cl)C1 (configuration not stated) ?
PolyA inh: inactive; NALP1 yeast inh: inactive; NALP3 yeast inh: inactive; DSG3 Ab inh: inactive; Arrestin-AP2 inh: inactive; ALR inh: inactive

How did Cc1ccc(NC(=O)C2CCCN(S(=O)(=O)c3cnc[nH]3)C2)cc1F (configuration not stated) do in these assays?
NALP1 yeast inh: inactive; NALP3 yeast inh: inactive; DSG3 Ab inh: inactive; Arrestin-AP2 inh: inactive; ALR inh: inactive

What do the screens show for `O=C1/C(=C/c2ccccc2Cl)SC(=S)N1CCCC(=O)N(CCO)c1ccccc1`?
PolyA inh: inactive; NALP1 yeast inh: inactive; NALP3 yeast inh: inactive; DSG3 Ab inh: inactive; Arrestin-AP2 inh: inactive; ALR inh: inactive

Results for CCn1c(SCC(=O)Nc2ccc(N(C)C)cc2)nnc1-c1cccc(C)c1 ?
PolyA inh: inactive; NALP1 yeast inh: inactive; NALP3 yeast inh: inactive; DSG3 Ab inh: inactive; Arrestin-AP2 inh: inactive; ALR inh: 99

What do the screens show for `CCOc1ccc(OCCCC(=O)Nc2cc(Cl)ccc2-n2cncn2)cc1`?
NALP3 yeast inh: inactive; DSG3 Ab inh: inactive; Arrestin-AP2 inh: inactive; ALR inh: inactive

What do the screens show for `COc1cccc(-c2nn3c(-c4ccco4)nnc3s2)c1`?
PolyA inh: inactive; NALP1 yeast inh: inactive; NALP3 yeast inh: inactive; DSG3 Ab inh: inactive; Arrestin-AP2 inh: inactive; ALR inh: 94.4

How did Cc1cc(NC(=O)CC#N)n(-c2nc3ccccc3[nH]2)n1 do in these assays?
PolyA inh: inactive; NALP1 yeast inh: inactive; NALP3 yeast inh: inactive; DSG3 Ab inh: inactive; Arrestin-AP2 inh: inactive; ALR inh: inactive

How did CC(C)Cn1c(-c2cccc(S(=O)(=O)N3CCOCC3)c2)n[nH]c1=S do in these assays?
NALP3 yeast inh: inactive; DSG3 Ab inh: inactive; Arrestin-AP2 inh: inactive; ALR inh: 86

From PubChem
